Experimental data from ChEMBL document CHEMBL1122071, “Avermectin acyl derivatives with anthelmintic activity” (1982).

Legend:
Type in all cases: functional
Cooperia curticei [1] = assay: Anthelmintic efficacy against adult Cooperia curticei. in sheep at dose of 0.1 mg/kg administered subcutaneously; conditions: route subcutaneous
Cooperia curticei [2] = assay: Anthelmintic efficacy against immature (EL4) Cooperia curticei. in sheep at dose of 0.1 mg/kg administered subcutaneously; conditions: route subcutaneous
Haemonchus contortus = assay: Anthelmintic efficacy against adult Haemonchus contortus (H.c) in sheep at dose of 0.1 mg/kg administered subcutaneously; conditions: route subcutaneous
How it was run: (§1)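 Experimentally infected lambs carrying mixed nematode species each received 0.1 mg/kg by subcutaneous injection, one sheep per treatment. An untreated infected group of 6 lambs served as comparison, with worm burdens given as the geometric mean number of worms per lamb. Efficacy was scored for each parasite species.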

[3] = system: Oesophagostomum columbianum; assay: Anthelmintic efficacy against Oseophagostomum columbianum (Oe. c) in sheep at dose of 0.1 mg/kg administered subcutaneously; conditions: route subcutaneous; how it was run: as §1
Trichostrongylus axei = assay: Anthelmintic efficacy against Trichostrongylus axei (T.a) in sheep at dose of 0.1 mg/kg administered subcutaneously; 60-89; conditions: route subcutaneous; how it was run: as §1
[4] = system: Trichostrongylus colubriformis; assay: Minimal dose necessary to eliminate > 83% of Trichostrongylus colubriformis infection in gerbils
[5] = system: Trichostrongylus colubriformis; assay: Anthelmintic efficacy against Trichostrongylus colubriformis (T.c) in sheep at dose of 0.1 mg/kg administered subcutaneously; conditions: route subcutaneous; how it was run: as §1

Compound: CC[C@H](C)[C@H]1O[C@]2(C=C[C@@H]1C)C[C@@H]1C[C@@H](C/C=C(\C)[C@@H](O[C@H]3C[C@@H](OC)[C@@H](O[C@H]4C[C@@H](OC)[C@@H](OC(=O)CCC(=O)O)[C@H](C)O4)[C@H](C)O3)[C@@H](C)/C=C/C=C3\CO[C@@H]4[C@H](O)C(C)=C[C@@H](C(=O)O1)[C@]34O)O2
- Efficacy (Cooperia curticei [1]): >90%
- Efficacy (Cooperia curticei [2]): >90%
- Efficacy (Haemonchus contortus): >90%
- Efficacy [3]: >90%
- Efficacy (Trichostrongylus axei): 60%
- Dose [4]: 0.03 mg/kg
- Efficacy [5]: >90%
